Assay results as given in ChEMBL document CHEMBL1157932, “Prenylated pterocarpans as bacterial neuraminidase inhibitors” (Bioorg Med Chem, 2010).
Calls of active or inactive are those of the source. No cut-off for these calls is given here.

Columns and labels:
[1] = target: T1, Sialidase (Clostridium perfringens) (UniProt P10481); assay: Noncompetitive inhibition of Clostridium perfringens neuraminidase by Lineweaver-Burke plot analysis
T1 sequence (whole entry): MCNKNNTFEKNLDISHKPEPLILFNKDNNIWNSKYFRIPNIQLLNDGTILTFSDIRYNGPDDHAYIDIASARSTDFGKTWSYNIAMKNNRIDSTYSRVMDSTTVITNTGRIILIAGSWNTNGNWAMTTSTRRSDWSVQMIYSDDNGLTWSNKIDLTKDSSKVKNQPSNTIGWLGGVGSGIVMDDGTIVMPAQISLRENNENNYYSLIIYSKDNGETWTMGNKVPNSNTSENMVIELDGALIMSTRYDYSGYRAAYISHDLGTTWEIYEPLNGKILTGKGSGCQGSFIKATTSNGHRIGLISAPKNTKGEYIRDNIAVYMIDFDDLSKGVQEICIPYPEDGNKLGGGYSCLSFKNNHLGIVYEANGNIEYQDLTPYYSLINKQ

[2] = target: T1, Sialidase (Clostridium perfringens); assay: Inhibition of Clostridium perfringens neuraminidase at 0.1 times IC50 by spectrofluorimetry
Procedure, shortened: (§1)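 Reversibility by jump dilution: enzyme pre-incubated 15 min with compound at 100-fold assay enzyme level (0.125 U/mL), then diluted 1/100 into acetate buffer with substrate. Progress curves of fluorescence over 30 min compared with enzyme pre-incubated and diluted without compound.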

[3] = target: T1, Sialidase (Clostridium perfringens); assay: Reversible inhibition of Clostridium perfringens neuraminidase at 10 times IC50 pre-incubated for 15 mins by spectrofluorimetry; procedure, shortened: as §1
Sialidase [4] = target: T2, Sialidase (Clostridium perfringens, UniProt P10481); assay: (§2) Inhibition of Clostridium perfringens neuraminidase assessed as inhibition of 4-MU-NANA hydrolysis after 10 mins by spectrofluorimetry
T2 sequence (P10481 whole entry): T1 sequence (whole entry)
Procedure, shortened: (§3)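 Enzyme at 0.05 U/mL in 0.04 M sodium acetate pH 5.0 with compound (DMSO stock diluted in buffer) and 4-MU-NANA (1 mM stock); 10 min at 37 °C. Stopped with 0.1 M glycine–NaOH pH 10.4; 4-methylumbelliferone read at ex 360/em 440 nm. IC50 from regression, mean ± SD of three replicates.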

[5] = target: T1, Sialidase (Clostridium perfringens); assay: as §2; procedure, shortened: as §3
[6] = target: T1, Sialidase (Clostridium perfringens); assay: Inhibition of Clostridium perfringens neuraminidase at 10 times IC50 by spectrofluorimetry; procedure, shortened: as §1
Sialidase [7] = target: Sialidase (Vibrio cholerae serotype O1 (strain ATCC 39315 / El Tor Inaba N16961), UniProt P0C6E9); assay: (§4) Inhibition of Vibrio cholerae neuraminidase assessed as inhibition of 4-MU-NANA hydrolysis after 30 mins by spectrofluorimetry
Procedure, shortened: (§5)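 V. cholerae enzyme (8.3 U) with compound in 50 mM MES, 6 mM CaCl2, pH 5.6, pre-incubated 30 min at 37 °C with shaking. 4-MU-NANA added at 25 µM final, 30 min at 37 °C, then quenched with 0.25 M glycine pH 10.0. Read at ex 360/em 440 nm, blank-corrected, expressed as % of no-inhibitor control, at least triplicate.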

[8] = target: Sialidase (Vibrio cholerae serotype O1 (strain ATCC 39315 / El Tor Inaba N16961)) (UniProt P0C6E9); assay: as §4; procedure, shortened: as §5
Sialidase [9] = target: T2, Sialidase; assay: Noncompetitive inhibition of Clostridium perfringens neuraminidase
Procedure, shortened: (§6)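 Kinetics run in acetate-buffer 4-MU-NANA fluorometric assay without stop solution, product read immediately at ex 360/em 440 nm across substrate and inhibitor concentrations. Mode assigned from Lineweaver–Burk and Dixon plots; Ki from x-axis intersection of lines.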

[10] = target: T1, Sialidase (Clostridium perfringens); assay: Noncompetitive inhibition of Clostridium perfringens neuraminidase by Dixon plot analysis
Procedure, shortened: (§7)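 Dixon plots of 1/v against [I] at each substrate concentration, rates from unquenched fluorometric 4-MU-NANA hydrolysis (ex 360/em 440 nm); Ki read from the x-axis value where lines intersect.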

[11] = target: T1, Sialidase (Clostridium perfringens); assay: Reversible inhibition of Clostridium perfringens neuraminidase at 0.1 times IC50 pre-incubated for 15 mins by spectrofluorimetry; procedure, shortened: as §1
Sialidase [12] = target: T2, Sialidase; assay: Competitive inhibition of Clostridium perfringens neuraminidase; procedure, shortened: as §6
[13] = target: T1, Sialidase (Clostridium perfringens); assay: Competitive inhibition of Clostridium perfringens neuraminidase by Lineweaver-Burke plot analysis
[14] = target: T1, Sialidase (Clostridium perfringens); assay: Competitive inhibition of Clostridium perfringens neuraminidase by Dixon plot analysis; procedure, shortened: as §7
Vibrio cholerae [15] = assay: Antibacterial activity against Vibrio cholerae 16961 at 3 to 10 ug/ml after 24 hrs; assay type: functional, organism-based
Vibrio cholerae [16] = assay: Antibacterial activity against Vibrio cholerae 16961 infected in human HeLa cells assessed as inhibition of bacterial adherence to host cell at 3 to 10 ug/ml pre-incubated for 1 hr before infection measured after 30 mins of infection by Giemsa staining; assay type: functional, organism-based
[17] = target: Sialidase (Vibrio cholerae serotype O1 (strain ATCC 39315 / El Tor Inaba N16961)) (UniProt P0C6E9); assay: Inhibition of Vibrio cholerae neuraminidase assessed as inhibition of 4-MU-NANA hydrolysis at 30 ug/mL after 10 mins by spectrofluorimetry
[18] = target: T1, Sialidase (Clostridium perfringens); conditions: 20 ug/mL

Chain of Sialidase (Vibrio cholerae serotype O1 (strain ATCC 39315 / El Tor Inaba N16961)) (P0C6E9 whole entry, one chain of several): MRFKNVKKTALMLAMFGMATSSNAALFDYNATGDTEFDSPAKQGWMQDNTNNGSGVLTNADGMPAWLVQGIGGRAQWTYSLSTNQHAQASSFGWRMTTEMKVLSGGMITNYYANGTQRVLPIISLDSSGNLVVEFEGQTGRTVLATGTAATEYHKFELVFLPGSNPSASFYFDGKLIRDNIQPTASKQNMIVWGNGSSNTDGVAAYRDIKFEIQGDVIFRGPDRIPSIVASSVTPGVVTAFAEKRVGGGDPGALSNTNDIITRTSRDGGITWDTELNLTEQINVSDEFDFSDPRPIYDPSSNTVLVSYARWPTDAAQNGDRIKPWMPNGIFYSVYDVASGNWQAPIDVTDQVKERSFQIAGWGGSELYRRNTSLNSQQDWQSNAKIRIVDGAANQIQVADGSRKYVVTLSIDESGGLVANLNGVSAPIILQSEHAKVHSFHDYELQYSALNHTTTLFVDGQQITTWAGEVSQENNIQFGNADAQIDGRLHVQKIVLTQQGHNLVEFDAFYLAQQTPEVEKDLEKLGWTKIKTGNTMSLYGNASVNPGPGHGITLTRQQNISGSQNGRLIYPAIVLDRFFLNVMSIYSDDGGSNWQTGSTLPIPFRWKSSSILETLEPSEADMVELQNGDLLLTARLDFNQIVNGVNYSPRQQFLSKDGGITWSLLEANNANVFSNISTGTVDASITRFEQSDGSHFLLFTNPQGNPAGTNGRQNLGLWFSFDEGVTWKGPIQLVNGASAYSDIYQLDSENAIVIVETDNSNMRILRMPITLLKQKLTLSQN
Chain of Sialidase (Vibrio cholerae serotype O1 (strain ATCC 39315 / El Tor Inaba N16961), UniProt P0C6E9) (P0C6E9 whole entry, one chain of several): as above

COc1ccc2c(c1CC=C(C)C)O[C@H]1c3cc(CC=C(C)C)c(O)cc3OC[C@@]21O [ERYSTAGALLIN A] was tested, and the inhibition [1] was “Active”, the inhibition [2] was 9% and the inhibition [3] was “Active”. For the same compound, the IC50 (Sialidase [4]) was 2.04 µM, the Activity [5] was “Dose-dependent effect” and the inhibition [6] was 91%. The IC50 (Sialidase [7]) was 27.7 µM, the Activity [8] was “Dose-dependent effect” and the Ki (Sialidase [9]) was 1.8 µM. For the same compound, the inhibition [10] was “Active” and the inhibition [11] was “Active”.

In the case of CC1(C)C=Cc2cc3c(cc2O1)OC[C@H]1c2ccc(O)cc2O[C@@H]31 [NEORAUTENOL], the inhibition [1] is reported as “Active”, the inhibition [2] is reported as 9% and the inhibition [3] is reported as “Active”. For the same compound, the IC50 (Sialidase [4]) was 19.8 µM, the Activity [5] was “Dose-dependent effect” and the inhibition [6] was 91%. For the same compound, the IC50 (Sialidase [7]) was 53.1 µM, the Activity [8] was “Dose-dependent effect” and the Ki (Sialidase [9]) was 21.7 µM. For the same compound, the inhibition [10] was “Active” and the inhibition [11] was “Active”.

For CC1(C)Oc2ccc3c(c2CC1O)O[C@@H]1c2ccc(O)cc2OC[C@H]31 (stereo partly drawn) [ERYTHRIBYSSIN M], the inhibition [2] was 9%, the inhibition [3] was “Active” and the IC50 (Sialidase [4]) was 205 µM. For the same compound, the Activity [5] was “Dose-dependent effect”, the inhibition [6] was 91% and the IC50 (Sialidase [7]) was 77.7 µM. The Activity [8] was “Dose-dependent effect” and the inhibition [11] was “Active”.

For CC(C)=CCc1cc2c(cc1O)OC[C@H]1c3ccc4c(c3O[C@@H]21)CC(O)C(C)(C)O4 (stereo partly drawn) [ERYSUBIN D], the inhibition [2] was 9%, the Ki (Sialidase [12]) was 15.2 µM and the inhibition [3] was “Active”. The IC50 (Sialidase [4]) was 26.4 µM, the Activity [5] was “Dose-dependent effect” and the inhibition [6] was 91%. For the same compound, the inhibition [13] was “Active”, the inhibition [14] was “Active” and the IC50 (Sialidase [7]) was 26.4 µM. The Activity [8] was “Dose-dependent effect” and the inhibition [11] was “Active”.

In the case of CC1(C)C=Cc2cc3c(cc2O1)O[C@H]1c2ccc(O)cc2OC[C@@H]31 [ISONEORAUTENOL], the inhibition [1] is reported as “Active”, the inhibition [2] is reported as 9% and the inhibition [3] is reported as “Active”. For the same compound, the IC50 (Sialidase [4]) was 14.1 µM, the Activity [5] was “Dose-dependent effect” and the inhibition [6] was 91%. For the same compound, the IC50 (Sialidase [7]) was 64.8 µM, the Activity [8] was “Dose-dependent effect” and the Ki (Sialidase [9]) was 11 µM. The inhibition [10] was “Active” and the inhibition [11] was “Active”.

CC(C)=CCc1c(O)ccc2c1O[C@H]1c3cc4c(cc3OC[C@@H]21)OC(C)(C)C(O)C4 (stereo partly drawn) [ERYTHRIBYSSIN L] was tested, and the inhibition [1] was “Active”, the inhibition [2] was 9% and the inhibition [3] was “Active”. For the same compound, the IC50 (Sialidase [4]) was 2.79 µM, the Activity [5] was “Dose-dependent effect” and the inhibition [6] was 91%. For the same compound, the IC50 (Sialidase [7]) was 27.1 µM, the Ki (Sialidase [9]) was 4.13 µM and the inhibition [10] was “Active”. For the same compound, the inhibition [11] was “Active”.

For CC1(C)Oc2ccc3c(c2CC1O)O[C@H]1c2ccc(O)cc2OC[C@@H]31 (stereo partly drawn) [ERYTHRIBYSSIN D], the inhibition [2] was 9%, the inhibition [3] was “Active” and the IC50 (Sialidase [4]) was 77.1 µM. For the same compound, the Activity [5] was “Dose-dependent effect”, the inhibition [6] was 91% and the IC50 (Sialidase [7]) was 46.2 µM. For the same compound, the Activity [8] was “Dose-dependent effect” and the inhibition [11] was “Active”.

With CC(C)=CCc1cc2c(cc1O)OC[C@@]1(O)c3ccc4c(c3O[C@@H]21)C=CC(C)(C)O4 [ERYSUBIN E] the inhibition [1] was “Active”, the inhibition [2] was 9% and the inhibition [3] was “Active”. For the same compound, the IC50 (Sialidase [4]) was 1.3 µM, the Activity [5] was “Dose-dependent effect” and the inhibition [6] was 91%. For the same compound, the IC50 (Sialidase [7]) was 19.5 µM, the Activity [8] was “Dose-dependent effect” and the Ki (Sialidase [9]) was 0.24 µM. For the same compound, the inhibition [10] was “Active” and the inhibition [11] was “Active”.

For CC(C)=CCc1cc2c(cc1O)O[C@H]1c3ccc(O)cc3OC[C@@H]21 [SOPHORAPTEROCARPAN A], the inhibition [1] was “Active”, the inhibition [2] was 9% and the inhibition [3] was “Active”. The IC50 (Sialidase [4]) was 2.01 µM, the Activity [5] was “Dose-dependent effect” and the inhibition [6] was 91%. The IC50 (Sialidase [7]) was 11.6 µM, the Ki (Sialidase [9]) was 1.78 µM and the inhibition [10] was “Active”. For the same compound, the inhibition [11] was “Active”.

In the case of COc1ccc2c(c1CC=C(C)C)O[C@H]1c3ccc(O)cc3OC[C@@]21O [ERYTHRABYSSIN I], the inhibition [1] is reported as “Active”, the inhibition [2] is reported as 9% and the inhibition [3] is reported as “Active”. The IC50 (Sialidase [4]) was 2.28 µM, the Activity [5] was “Dose-dependent effect” and the inhibition [6] was 91%. The IC50 (Sialidase [7]) was 22 µM, the Activity [8] was “Dose-dependent effect” and the Ki (Sialidase [9]) was 0.31 µM. For the same compound, the inhibition [10] was “Active” and the inhibition [11] was “Active”.

With COc1ccc2c3c(oc2c1CC=C(C)C)-c1ccc(O)cc1OC3 [ERYVARIN D] the IC50 (Sialidase [4]) was 2.09 µM, the IC50 (Sialidase [7]) was 3.3 µM and the Activity [8] was “Dose-dependent effect”. It also gave a Ki (Sialidase [9]) of 2.55 µM.

For CC1(C)C=Cc2c(ccc3c2O[C@H]2c4ccc(O)cc4OC[C@@H]32)O1 [PHASEOLIN], the Ki (Sialidase [12]) was 4.84 µM, the IC50 (Sialidase [4]) was 33.6 µM and the IC50 (Sialidase [7]) was 31.4 µM. For the same compound, the Activity [8] was “Dose-dependent effect”.

With Oc1ccc2c(c1)O[C@H]1c3ccc(O)cc3OC[C@@H]21 the inhibition [1] was “Active”, the inhibition [2] was 9% and the inhibition [3] was “Active”. The IC50 (Sialidase [4]) was 6.39 µM, the Activity [5] was “Dose-dependent effect” and the inhibition [6] was 91%. For the same compound, the IC50 (Sialidase [7]) was 29.5 µM, the Activity [8] was “Dose-dependent effect” and the Ki (Sialidase [9]) was 3.83 µM. The inhibition [10] was “Active” and the inhibition [11] was “Active”.

CC(C)=CCc1cc2c(cc1O)OC[C@H]1c3ccc(O)cc3O[C@@H]21 [CALOPOCARPIN] was tested, and the inhibition [1] was “Active”, the Activity (Vibrio cholerae [15]) was “inactive” and the inhibition [2] was 9%. The inhibition [3] was “Active”, the IC50 (Sialidase [4]) was 1.57 µM and the Activity [5] was “Dose-dependent effect”. For the same compound, the inhibition [6] was 91%, the Activity (Vibrio cholerae [16]) was “Active” and the IC50 (Sialidase [7]) was 7.55 µM. For the same compound, the Ki (Sialidase [9]) was 2.09 µM, the inhibition [10] was “Active” and the inhibition [11] was “Active”.

For CC(C)=CCc1c(O)ccc2c3c(oc12)-c1cc(C=O)c(O)cc1OC3 [ERYTHRIBYSSIN O], the inhibition [1] was “Active”, the inhibition [2] was 9% and the inhibition [3] was “Active”. For the same compound, the IC50 (Sialidase [4]) was 1.32 µM, the Activity [5] was “Dose-dependent effect” and the inhibition [6] was 91%. For the same compound, the IC50 (Sialidase [7]) was 0.35 µM, the Activity [8] was “Dose-dependent effect” and the Ki (Sialidase [9]) was 1.21 µM. For the same compound, the inhibition [10] was “Active” and the inhibition [11] was “Active”.

O=c1c(O)c(-c2ccc(O)c(O)c2)oc2cc(O)cc(O)c12 [QUERCETIN] gave an inhibition [17] of 29.3%, an inhibition [18] of 48.9% and an IC50 (Sialidase [4]) of 25.3 µM. The Activity [5] was “Dose-dependent effect”.
